The text below walks through data of PubChem BioAssay AID504414 (Broad Institute, 2011).

The whole screen tested about 330,000 compounds, of which about 55 (0.02%) were called active. The full list was thinned out, with actives kept by preference. Values without a mark were called inactive.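 The calls were made as follows: active = highest replicate inhibition of at least 40%; inactive = the rest.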

One may read the inhibition as the relative decrease from the control value, in per cent.

The target in the test is Golgi-associated PDZ and coiled-coil motif-containing protein (Homo sapiens) (UniProt Q9HD26). The test can be described thus: CAL PDZ peptide-binding inhibitors, primary screen, biochemical, fluorescence polarization, Cer-tagged CAL PDZ, HTS (AID 504414).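 Also: plate controls were DMSO neutral control wells for no effect and unlabeled competitor peptide control wells for full effect.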 To be noted: purified CAL PDZ, TMR-peptide fluorescence polarization, 1 h; at 20 µM; stronger effect = higher value. An outline of the steps:
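material = purified tagged CAL PDZ domain construct (CerCALP) | compound dosing = 20 µM, one dose | times = 1 h at RT | measured by = fluorescence polarization from S- and P-plane intensities, G-factor corrected | read-out = inhibition from polarization loss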
Background: Polarisation of emitted light reports the rotation of a fluorescent probe.
Regarding `Cc1ccc(NC(=O)C2CC2c2ccccc2)cc1` (configuration not stated), the inhibition was -0.307%.
Then `CC1CCCCC1NC(=O)CCS(=O)(=O)c1ccc2c(c1)NC(=O)CO2` (configuration not stated), with -0.536%; and `COc1ccc(N2CCN(C(=O)c3ccc(N4CCCCS4(=O)=O)cc3)CC2)cc1`, with -1.77%; and `CC(=O)Nc1ccc(-c2cn3cccnc3n2)cc1`, with -1.06%.
On to `CCOc1ccc(N(CC(=O)Nc2cccc(OC)c2)S(C)(=O)=O)cc1`, for which the inhibition was 0.31%.
As for `O=c1c2ccccc2cnn1Cc1n[nH]c(=S)n1-c1ccccc1F`, the inhibition is 0.871%.
For `CCCCCC(=O)Nc1ccc(-c2cn3cccnc3n2)cc1` the value was 177% (active).
For `CCCCc1nnc(NC(=O)CSc2nc(N)cc(=O)[nH]2)s1` the value was 0.237%; for `Cc1onc(-c2c(F)cccc2Cl)c1C(=O)OCC(=O)N1C(C)CCCC1C` (configuration not stated), -0.828%; for `COc1ccc(CCNC(=O)c2nnc(CS(=O)(=O)c3ccccc3)o2)cc1OC`, 1.25%.
Then `Cc1ccccc1CNC(=O)CCC(=O)N1Cc2ccccc2Oc2ncccc21`, with -3.11%; and `CCN(C(=O)Cc1nc(N)n[nH]1)C1(C(=O)Nc2ccccc2)CCCCC1`, with -0.615%; and `CC(C)(C)C(=O)N(Cc1ccccc1)c1ccccn1`, with 0.0459%.
`Cc1ccn2c(c1)nc(=O)c1cc(S(=O)(=O)N3CCC(C)CC3)ccc12`: the inhibition is -0.295%.
As for `Cc1cc(-n2cnc(-c3cn(C)nc3C)n2)no1`, the inhibition is -0.598%.
Then `COC(=O)c1cc(NC2c3ccccc3C(=O)N2c2ccc(Cl)cn2)cc(C(=O)OC)c1` (configuration not stated), with 1.56%; and `CN(CCO)S(=O)(=O)c1ccc2c(c1)C(=O)c1cc(S(=O)(=O)N(C)CCO)ccc1-2`, with -0.349%; and `O=C(O)CCC(=O)Nc1ccc(OCC2CCCO2)cc1` (configuration not stated), with -0.764%.
Turning to `COc1ccccc1N1CCN(CC(=O)NCCc2ccc(S(N)(=O)=O)cc2)CC1`, the inhibition was 1.11%.
Then `O=C1NC(c2ccccc2)CCC1(Cl)Cl` (configuration not stated), with -0.102%; and `CC(=O)CCS(=O)(=O)c1ccc(C)c(C)c1`, with 0.503%.
Then `CCc1ccc(OCC(=O)OC(C)C(=O)NC2CC2)cc1` (configuration not stated), with -0.543%; and `CCC(C(=O)NC1CCCCC1)N(C(=O)c1snc(C(N)=O)c1N)c1ccc(OC)cc1OC` (configuration not stated), with -1.96%.
Then `COc1ccccc1NC(=S)N1CCN(C(c2ccccc2)c2ccccc2)CC1`, with 0.312%.
Take `Nn1c(SCc2ccccc2)nnc1C1CCCCC1`: the inhibition was -0.356%.
For `COc1cc(NC(=O)c2cccs2)ccc1NC(=O)c1ccccc1Cl` the value was 52% (active); for `Cn1cc(CCC(=O)N2CCCC(C(=O)c3ccc(C(C)(C)C)cc3)C2)cn1` (configuration not stated), -1.53%.
